The results in this text go back to paper PMC3172365 (Biochemistry, 2011).

The structures appear in SMILES notation.

For this experiment, the target named is T1, E. coli MutL (Escherichia coli, UniProt P23367).
T1 sequence (P23367 1-615): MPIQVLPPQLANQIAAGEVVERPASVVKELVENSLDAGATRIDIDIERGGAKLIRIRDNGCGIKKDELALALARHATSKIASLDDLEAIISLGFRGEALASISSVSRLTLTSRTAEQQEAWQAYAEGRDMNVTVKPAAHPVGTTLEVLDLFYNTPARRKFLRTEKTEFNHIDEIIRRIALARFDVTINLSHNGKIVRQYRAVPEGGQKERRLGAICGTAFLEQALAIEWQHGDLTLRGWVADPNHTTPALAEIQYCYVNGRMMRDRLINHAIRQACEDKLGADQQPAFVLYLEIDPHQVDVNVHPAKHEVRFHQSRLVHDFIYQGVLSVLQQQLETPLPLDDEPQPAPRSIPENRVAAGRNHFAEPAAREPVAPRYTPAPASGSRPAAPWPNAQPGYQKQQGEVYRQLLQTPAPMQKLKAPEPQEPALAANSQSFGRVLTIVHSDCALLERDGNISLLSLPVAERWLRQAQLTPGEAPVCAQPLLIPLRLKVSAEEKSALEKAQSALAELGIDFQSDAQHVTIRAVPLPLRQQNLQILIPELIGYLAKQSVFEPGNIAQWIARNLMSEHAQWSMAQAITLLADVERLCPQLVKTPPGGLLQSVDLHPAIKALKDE
The experiment can be described thus: analytical sedimentation velocity titration. It counts as binding. The essentials:
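Sedimentation velocity at 42,000 rpm and 25°C with purified MutL dialyzed into Buffer M (50 mM potassium phosphate pH 7.4, 50 mM KCl, 0.1 mM EDTA, 1 mM 2-mercaptoethanol) and filtered. Loading was 0.25–3.94 µM monomer, alone or with 1 mM MgCl2 + 35 µM AMPPNP (scanned 230/280 nm), or 1.75 µM dimer with varied AMPPNP (scanned 292 nm). Scans every 2.5 min gave c(s) distributions and weight-average s20,w.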

`Nc1ncnc2c1ncn2[C@@H]1O[C@H](COP(=O)(O)OP(=O)(O)NP(=O)(O)O)[C@@H](O)[C@H]1O` [AMPPNP]: the Kd was 25.6 µM. This counts as double-digit micromolar.

Broadly, the Kd is a measure of binding affinity in units of concentration.
